ChEMBL document CHEMBL5329156, “Discovery and development of novel substituted monohydrazides as potent antifungal agents” (RSC Med Chem, 2023)
Values after ≈ are worked out from the molar mass of the structure shown. Active and inactive are the calls of the source. No cut-off for these calls is given here.

Key:
[1] = system: Nakaseomyces glabratus; experiment: Antifungal activity against Candida glabrata ATCC 2001 assessed as fungal growth inhibition by double dilution method; assay type: functional
How it was run: (§1)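 Broth microdilution after CLSI M27-A3/M38-A2 with minor changes. Single colony grown overnight in YPD at 35 °C, 200 rpm. Compound final range 0.06-31.3 µg/mL; incubated 48 h at 35 °C.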

[2] = system: Candida albicans; experiment: Antifungal activity against itraconazole/fluconazole resistant Candida albicans ATCC MYA-1003 assessed as fungal growth inhibition by double dilution method; assay type: functional
How it was run: (§2)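 Broth microdilution after CLSI M27-A3/M38-A2 with minor modifications. A single colony was grown overnight in YPD at 35 °C with shaking at 200 rpm. Cells were mixed 1:1 with compound (final 0.06-31.3 µg/mL, from DMSO stocks) and incubated 48 h at 35 °C.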

[3] = system: [Candida] haemuloni; experiment: Antifungal activity against Candida haemulonii AR Bank # 395 assessed as fungal growth inhibition by double dilution method; assay type: functional; conditions: Candidozyma haemuli; how it was run: as §1
[4] = system: Candida albicans; experiment: Antifungal activity against itraconazole/fluconazole susceptible Candida albicans ATCC MYA-2310 assessed as fungal growth inhibition by double dilution method; assay type: functional; how it was run: as §2
[5] = system: Aspergillus nidulans; experiment: Antifungal activity against Aspergillus nidulans ATCC 38163 assessed as fungal growth inhibition by double dilution method; assay type: functional
[6] = system: Nakaseomyces glabratus; experiment: Antifungal activity against Candida glabrata ATCC 22019 assessed as fungal growth inhibition by double dilution method; assay type: functional; how it was run: as §1
[7] = system: [Candida] auris; experiment: Antifungal activity against Candida auris AR Bank # 387 assessed as fungal growth inhibition by double dilution method; assay type: functional; conditions: Candidozyma auris; how it was run: as §1
[8] = system: [Candida] auris; experiment: Antifungal activity against Candida auris AR Bank # 385 assessed as fungal growth inhibition by double dilution method; assay type: functional; conditions: Candidozyma auris; how it was run: as §1
[9] = system: [Candida] auris; experiment: Antifungal activity against Candida auris AR Bank # 381 assessed as fungal growth inhibition by double dilution method; assay type: functional; conditions: Candidozyma auris; how it was run: as §1
[10] = system: Candida duobushaemulonii; experiment: Antifungal activity against Candida duobushaemulonii AR Bank # 394 assessed as fungal growth inhibition by double dilution method; assay type: functional; conditions: Candidozyma duobushaemuli; how it was run: as §1
[11] = system: Saccharomyces cerevisiae; experiment: Antifungal activity against Saccharomyces cerevisiae AR Bank # 400 assessed as fungal growth inhibition by double dilution method; assay type: functional; how it was run: as §1
[12] = system: [Candida] auris; experiment: Antifungal activity against Candida auris AR Bank # 384 assessed as fungal growth inhibition by double dilution method; assay type: functional; conditions: Candidozyma auris; how it was run: as §1
[13] = system: Clavispora lusitaniae; experiment: Antifungal activity against Clavispora lusitaniae AR Bank # 398 assessed as fungal growth inhibition by double dilution method; assay type: functional; how it was run: as §1
[14] = system: [Candida] auris; experiment: Antifungal activity against Candida auris AR Bank # 388 assessed as fungal growth inhibition by double dilution method; assay type: functional; conditions: Candidozyma auris; how it was run: as §1
[15] = system: Aspergillus fumigatus; experiment: Antifungal activity against Aspergillus fumigatus NRRL 163 assessed as fungal growth inhibition by double dilution method; assay type: functional
[16] = system: Candida albicans; experiment: Antifungal activity against itraconazole/fluconazole susceptible Candida albicans ATCC MYA-2876 assessed as fungal growth inhibition by double dilution method; assay type: functional; how it was run: as §2
[17] = system: HepG2; experiment: Cytotoxicity against human HepG2 cells assessed as reduction in cell viability upto 31.3 microg/ml; assay type: toxicity, cell-based; conditions: dose < 31.3 µg/ml
How it was run: (§3)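 Cells in DMEM with 10% FBS and 1% Pen/Strep, seeded at 10,000 cells/well and held overnight at 37 °C, 5% CO2. Compounds added at final 31.3-0.12 µg/mL (0.05% DMSO vehicle) for 24 h. Resazurin then added for 6 h; fluorescence read at ex 560/em 590. Triton X-100 1% as positive control; values normalized to vehicle. Run in quadruplicate.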

[18] = system: [Candida] haemuloni; experiment: Antifungal activity against Candida haemulonii AR Bank # 393 assessed as fungal growth inhibition by double dilution method; assay type: functional; conditions: Candidozyma haemuli; how it was run: as §1
[19] = system: Candida duobushaemulonii; experiment: Antifungal activity against Candida duobushaemulonii AR Bank # 392 assessed as fungal growth inhibition by double dilution method; assay type: functional; conditions: Candidozyma duobushaemuli; how it was run: as §1
[20] = system: Candida albicans; experiment: Antifungal activity against itraconazole/fluconazole resistant Candida albicans ATCC 90819 assessed as fungal growth inhibition by double dilution method; assay type: functional; how it was run: as §2
[21] = system: [Candida] auris; experiment: Antifungal activity against Candida auris AR Bank # 389 assessed as fungal growth inhibition by double dilution method; assay type: functional; conditions: Candidozyma auris; how it was run: as §1
[22] = system: Pichia kudriavzevii; experiment: Antifungal activity against Pichia kudriavzevii AR Bank # 397 assessed as fungal growth inhibition by double dilution method; assay type: functional; how it was run: as §1
[23] = system: [Candida] auris; experiment: Antifungal activity against Candida auris AR Bank # 386 assessed as fungal growth inhibition by double dilution method; assay type: functional; conditions: Candidozyma auris; how it was run: as §1
[24] = system: Candida albicans; experiment: Antifungal activity against Candida albicans ATCC 64124 assessed as fungal growth inhibition by double dilution method; assay type: functional; how it was run: as §2
[25] = system: Candida albicans; experiment: Antifungal activity against itraconazole/fluconazole resistant Candida albicans ATCC MYA-1237 assessed as fungal growth inhibition by double dilution method; assay type: functional; how it was run: as §2
[26] = system: Candida albicans; experiment: Antifungal activity against Candida albicans ATCC 10231 assessed as fungal growth inhibition by double dilution method; assay type: functional; how it was run: as §1
[27] = system: [Candida] auris; experiment: Antifungal activity against Candida auris AR Bank # 0390 assessed as fungal growth inhibition by double dilution method; assay type: functional; conditions: Candidozyma auris; how it was run: as §1
[28] = system: [Candida] auris; experiment: Antifungal activity against Candida auris AR Bank # 0384 assessed as fungal growth inhibition by double dilution method; assay type: functional; conditions: Candidozyma auris; how it was run: as §1
[29] = system: Candida albicans; experiment: Antibiofilm activity against Candida albicans ATCC 10231 assessed as reduction in biofilm production at 1.96 to 3.9 microg/ml by biofilm formation assay; assay type: functional, organism-based; conditions: dose 1.96-3.9 µg/ml
[30] = system: HEK293; experiment: Cytotoxicity against human HEK-293 cells assessed as reduction in cell viability at 31.3 microg/ml; assay type: toxicity, cell-based; conditions: dose 31.3 µg/ml; how it was run: as §3
[31] = system: Cryptococcus neoformans; experiment: Antifungal activity against Cryptococcus neoformans ATCC MYA-895 assessed as fungal growth inhibition by double dilution method; assay type: functional; how it was run: as §1
[32] = system: Candida duobushaemulonii; experiment: Antifungal activity against Candida duobushaemulonii AR Bank # 391 assessed as fungal growth inhibition by double dilution method; assay type: functional; conditions: Candidozyma duobushaemuli; how it was run: as §1
[33] = system: Aspergillus fumigatus; experiment: Antifungal activity against Aspergillus fumigatus NRRL 5109 assessed as fungal growth inhibition by double dilution method; assay type: functional
[34] = system: Pichia kudriavzevii; experiment: Antifungal activity against Pichia kudriavzevii ATCC 6258 assessed as fungal growth inhibition by double dilution method; assay type: functional; how it was run: as §1
[35] = system: J774.A1; experiment: Cytotoxicity against J774A.1 cells assessed as reduction in cell viability at 31.3 microg/ml; assay type: toxicity, cell-based; conditions: mouse, dose 31.3 µg/ml; how it was run: as §3
[36] = system: Aspergillus flavus; experiment: Antifungal activity against Aspergillus flavus ATCC MYA-3631 assessed as fungal growth inhibition by double dilution method; assay type: functional
[37] = system: Aspergillus terreus; experiment: Antifungal activity against Aspergillus terreus ATCC MYA-3633 assessed as fungal growth inhibition by double dilution method; assay type: functional
[38] = system: [Candida] auris; experiment: Antifungal activity against Candida auris AR Bank # 383 assessed as fungal growth inhibition by double dilution method; assay type: functional; conditions: Candidozyma auris; how it was run: as §1
[39] = system: [Candida] auris; experiment: Antifungal activity against Candida auris AR Bank # 390 assessed as fungal growth inhibition by double dilution method; assay type: functional; conditions: Candidozyma auris; how it was run: as §1
[40] = system: Aspergillus fumigatus; experiment: Antifungal activity against Aspergillus fumigatus NRRL 6113 assessed as fungal growth inhibition by double dilution method; assay type: functional
[41] = system: Kodamaea ohmeri; experiment: Antifungal activity against Kodamaea ohmeri AR Bank # 396 assessed as fungal growth inhibition by double dilution method; assay type: functional; how it was run: as §1
[42] = system: Saccharomyces cerevisiae; experiment: Antifungal activity against Saccharomyces cerevisiae AR Bank # 399 assessed as fungal growth inhibition by double dilution method; assay type: functional; how it was run: as §1
[43] = system: [Candida] auris; experiment: Antifungal activity against Candida auris AR Bank # 382 assessed as fungal growth inhibition by double dilution method; assay type: functional; conditions: Candidozyma auris; how it was run: as §1

Q: Which results are given for `O=C(NNc1cccc(F)c1)c1ccccn1`?
A: MIC [1]: 1.95 µg/mL (≈ 8.43 µM); MIC [2]: 0.98 µg/mL (≈ 4.24 µM); MIC [3]: ≤ 0.06 µg/mL; MIC [4]: 1.95 µg/mL (≈ 8.43 µM); MIC [5]: 0.49 µg/mL (≈ 2.12 µM); MIC [6]: 1.95 µg/mL (≈ 8.43 µM); MIC [7]: 0.49 µg/mL (≈ 2.12 µM); MIC [8]: 0.98 µg/mL (≈ 4.24 µM); MIC [9]: 0.49 µg/mL (≈ 2.12 µM); MIC [10]: 0.49 µg/mL (≈ 2.12 µM); MIC [11]: 1.95 µg/mL (≈ 8.43 µM); MIC [12]: 1.95 µg/mL (≈ 8.43 µM); MIC [13]: 0.98 µg/mL (≈ 4.24 µM); MIC [14]: 0.49 µg/mL (≈ 2.12 µM); MIC [15]: > 31.3 µg/mL; MIC [16]: 0.98 µg/mL (≈ 4.24 µM); Activity [17]: Non-Toxic; MIC [18]: 0.12 µg/mL (≈ 0.519 µM); MIC [19]: 0.24 µg/mL (≈ 1.04 µM); MIC [20]: 0.49 µg/mL (≈ 2.12 µM); MIC [21]: 0.12 µg/mL (≈ 0.519 µM); MIC [22]: 0.24 µg/mL (≈ 1.04 µM); MIC [23]: 0.49 µg/mL (≈ 2.12 µM); MIC [24]: 0.98 µg/mL (≈ 4.24 µM); MIC [25]: 0.98 µg/mL (≈ 4.24 µM); MIC [26]: ≤ 0.06 µg/mL; MIC [27]: 0.24 µg/mL (≈ 1.04 µM); MIC [28]: 1.95 µg/mL (≈ 8.43 µM); Activity [29]: Active; Activity [30]: Non-Toxic; MIC [31]: 0.12 µg/mL (≈ 0.519 µM); MIC [32]: 0.49 µg/mL (≈ 2.12 µM); MIC [33]: > 31.3 µg/mL; MIC [34]: 0.24 µg/mL (≈ 1.04 µM); Activity [35]: Non-Toxic; MIC [36]: 7.8 µg/mL (≈ 33.7 µM); MIC [37]: 1.95 µg/mL (≈ 8.43 µM); MIC [38]: 1.95 µg/mL (≈ 8.43 µM); MIC [39]: 0.24 µg/mL (≈ 1.04 µM); MIC [40]: > 31.3 µg/mL; MIC [41]: 0.24 µg/mL (≈ 1.04 µM); MIC [42]: 1.95 µg/mL (≈ 8.43 µM); MIC [43]: 0.98 µg/mL (≈ 4.24 µM)
